Screening results deposited in PubChem BioAssay by Johns Hopkins Ion Channel Center.
RGS4 inh – human RGS4 inhibition; 310,000 tested, 0.45% active; HEK293 M3R/RGS4 inducible, Fluo-4 calcium flux; stronger effect = higher value; triggered by carbachol at its EC20; B-score at 10 µM; AID 463165; P49798;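 active = B-score, a plate-corrected calcium signal, over three deviations above library mean, with baseline fluorescence within five deviations of library mean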;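 note: RGS4 expression induced by doxycycline in cells with stable M3 receptor; B-score is computed from the integrated fluorescence ratio over baseline after carbachol; higher B-score means a larger calcium signal and so more RGS4 inhibition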
Target sequence (P49798 whole entry, looked up): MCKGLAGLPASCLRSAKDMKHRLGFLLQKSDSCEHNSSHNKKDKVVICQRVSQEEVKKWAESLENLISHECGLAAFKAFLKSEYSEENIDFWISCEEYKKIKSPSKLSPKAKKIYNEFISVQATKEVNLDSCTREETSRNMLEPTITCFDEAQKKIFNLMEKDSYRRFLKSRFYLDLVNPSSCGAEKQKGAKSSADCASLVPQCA
MrgX1 antag – blocks BAM8-22 activation of human MrgX1 receptor. Q96LB2. MRGX1-HEK293 calcium flux, Fluo-4, BAM8-22 antagonism; stronger effect = lower value. B-score at 10 µM. 310,000 tested, 1.3% active;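 active = calcium-response B-score plate-corrected more than 3 library SD below zero, starting fluorescence within 5 deviations, no agonist response on first addition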;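 note: peak minus trough fluorescence over baseline after final BAM8-22 challenge near maximal dose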
Target sequence (Q96LB2 whole entry, looked up): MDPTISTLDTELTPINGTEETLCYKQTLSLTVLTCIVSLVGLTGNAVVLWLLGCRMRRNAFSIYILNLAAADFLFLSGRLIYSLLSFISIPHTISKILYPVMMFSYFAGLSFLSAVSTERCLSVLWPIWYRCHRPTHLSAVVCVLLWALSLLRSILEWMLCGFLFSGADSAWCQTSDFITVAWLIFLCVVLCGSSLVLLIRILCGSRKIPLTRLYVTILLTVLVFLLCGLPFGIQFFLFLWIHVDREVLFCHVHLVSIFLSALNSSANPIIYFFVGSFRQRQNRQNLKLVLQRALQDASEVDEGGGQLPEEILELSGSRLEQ
MrgX1 allo act – allosterically activates human MrgX1 receptor signaling. 310,000 tested, 0.63% active. MrgX1-HEK293, Fluo-4 calcium flux, FDSS; stronger effect = higher value. B-score at 10 µM;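 active = plate-corrected calcium response at least 3 library SD above typical, normal starting fluorescence, not activating the receptor alone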;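 note: compound read alongside a low EC10 to EC30 dose of BAM8-22 agonist; peak minus trough fluorescence over baseline measured at the second addition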
RGS4 pot – potentiators or activators of RGS4; HEK293 M3R/inducible RGS4, carbachol calcium flux Fluo4; stronger effect = lower value; B-score at 10 µM; 310,000 tested, 0.92% active; AID 463111;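 active = B-score of the integrated calcium signal more than 4 SD below the library mean, with starting fluorescence not abnormally high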;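 note: negative B-score means reduced calcium response which marks RGS4 activation or potentiation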
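System – HEK293 FlpIn-TREx cells, stable M3R, doxycycline-inducible RGS4 · Reagent – ECmax carbachol challenge · Times – compound preincubation 20 min at room temperature before agonist · Technique – Fluo4 fluorescence kinetic imaging of calcium · Measure – B score of integrated Fluo4 ratio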
MrgX1 ag – activates human MrgX1 receptor signaling. MrgX1-HEK293 cells, Fluo-4 calcium fluorescence, agonist mode; stronger effect = higher value. B-score at 10 µM. 310,000 tested, 0.44% active;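 active = calcium response B-score plate-corrected fluorescence ratio at least 3 library SD, with starting fluorescence B-score inside 5 SD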
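Material: MrgX1-expressing HEK293 cells / Dosing: compound as first of three additions / Incubation: overnight seeding, then 1 h dark dye loading / Signal: Fluo-4 NW calcium fluorescence / Evaluation: B-scored fluorescence response ratio / Benchmarks: positive and negative control wells on each plate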
RGS4 act valid – RGS4 activation, validation assay | HEK293 M3R/RGS4 inducible, carbachol calcium flux Fluo4 | 1,100 tested, 89% active | shares compounds with RGS4 pot | inhibition, % at 10 µM;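 active = inhibition above 3 SD of the buffer control wells, cut at about 41% in these data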;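 note: signal is the integrated peak-minus-minimum Fluo4 fluorescence over baseline ratio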
RGS4 act ctr – activity in cells without induced RGS4 expression; shares compounds with RGS4 pot; HEK293 M3R non-induced RGS4, Fluo4 calcium flux; after carbachol challenge at its EC90; inhibition, % at 10 µM; 1,100 tested, 82% active;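 active = inhibition exceeding 3 SD of buffer-only control wells, cut at about 26% in these data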;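 note: percent drop in integrated peak-minus-baseline over baseline Fluo4 ratio after carbachol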
Active calls of the source: *; i = inactive; . = not tested or not shown. A selection: hits, their analogues and other compounds. The true share with any hit is near 3.5%.

SMILES	RGS4 inh	MrgX1 antag	MrgX1 allo act	RGS4 pot	MrgX1 ag	RGS4 act valid	RGS4 act ctr
O=C(Nc1ccc(N2CCN(c3ncccc3C(F)(F)F)CC2)nc1)c1cccs1	i	i	i	-7.8*	i	92*	96*
CCOC(=O)C1=C(C)N=C2SC(C)C(=O)N2C1c1cccc(F)c1 (stereo not given)	i	i	i	-8.1*	i	0	0
CCCN(CC(=O)Nc1ccccc1C)C(=O)C1CCN(c2ncnc3sc(C)c(C)c23)CC1	i	i	i	-8.7*	i	64*	27*
CC(C)(C)c1csc(NC(=O)c2cccs2)n1	i	i	i	-8.2*	i	0	0
COc1ccc(C(=O)COC(=O)CCS(=O)(=O)c2ccc(C)cc2)c(OC)c1	i	i	i	i	i	.	.
Cc1ccc(-c2nc3ncccn3c2Nc2ccccc2C)o1	i	i	i	i	i	.	.
Cc1cnc(NC(=O)c2ccc(-c3nc4ccccc4s3)o2)s1	i	i	i	-9.7*	i	79*	32*
OCCC1CN(Cc2cnc(N3CCCC3)s2)CCN1C1CCCC1 (stereo not given)	i	i	i	-7.9*	i	70*	27*
CCCCCCOc1ccc(-c2ccc(C#N)cn2)cc1	i	i	i	-7.9*	i	71*	84*
O=C(c1ccco1)N1CCN(CC(O)COc2ccc(Br)cc2)CC1 (stereo not given)	i	i	i	i	i	.	.
CCOC(=O)C1=C(C)N=c2s/c(=C/c3ccc(OCC(=O)O)c(OC)c3)c(=O)n2C1c1ccc(Cl)cc1 (stereo not given)	i	i	i	i	i	.	.
CC(C)CC(=O)NCCCCc1ccccc1	i	i	i	i	i	.	.
COc1cccc(CNC(=O)c2ccccc2-c2ccccc2)c1	i	i	i	i	i	.	.
CC(C)Nc1nc(NC(C)C)nc(N(C#N)CCOc2ccc(Cl)cc2Cl)n1	i	i	i	-7.8*	i	63*	84*
O=S(=O)(c1ccc(N2CCC(c3ccc(Cl)cc3)=N2)cc1)N(CCO)CCO	i	i	i	i	i	.	.
CC(C)(CO)NCC(O)COc1ccc2c(c1)CCC2 (stereo not given)	i	i	i	i	i	.	.
CC(C)c1ccc(S(=O)(=O)NCc2ccc3c(c2)OCO3)cc1	i	i	i	i	i	.	.
COc1ccc(S(=O)(=O)N2CCCC(C(=O)N3CCOCC3)C2)cc1OC (stereo not given)	i	i	i	i	i	.	.
O=C(Oc1ccc(OC(=O)N2CCCCC2)cc1)c1ccccc1	i	i	i	-10*	i	62*	84*
CCCCOc1ccc(Br)cc1CSC(=N)N	i	.	.	i	.	.	.
COc1ccc(NC(=O)CN(C)C(=O)c2cc(-c3ccccc3)nc3ccccc23)cc1	i	i	i	-8.4*	i	48*	0
COC(=O)C1=C(C)N(c2ccc(OC)cc2)C(C)=C(C(=O)OC)C1c1ccc(OC)cc1	i	i	i	-9*	i	0	0
Oc1ccccc1C=NCCN=Cc1ccccc1O	i	i	i	i	i	.	.
CN(CCOc1ccc(Cl)cc1)C(=O)c1cc(-c2ccco2)nc2ccccc12	i	i	i	-8.5*	i	91*	66*
COC(=O)c1ccc(C2SCC(=O)N2Cc2ccccc2)cc1 (stereo not given)	i	i	i	i	i	.	.
SMILES	RGS4 inh	MrgX1 antag	MrgX1 allo act	RGS4 pot	MrgX1 ag	RGS4 act valid	RGS4 act ctr
Cc1c(N(C)S(=O)(=O)c2ccc(Cl)c(C(=O)N3CCC(C(N)=O)CC3)c2)c(=O)n(-c2ccccc2)n1C	i	i	i	i	i	.	.
Cc1cc(Nc2ccccc2)nc(-c2ccccc2O)n1	i	i	i	i	i	.	.
C=CCn1c(=NC(=O)c2cccc(N3C(=O)CCC3=O)c2)sc2cccc(OC)c21	i	i	i	-10*	i	92*	73*
CCn1c(SCC(=O)N2CCC(C)CC2)nc2c1c(=O)n(C)c(=O)n2C	i	i	i	i	i	.	.
CNc1nc(C)nc(-n2nc(C)cc2C)n1	i	i	i	i	i	.	.
C(=N\c1nc2ccccc2n1Cc1ccccc1)/c1cccs1	i	i	i	-9.8*	i	76*	41*
Cc1ccc(Cn2cnc3ccccc32)cc1C	i	i	i	i	i	.	.
CCCn1c2ccc(C)cc2c2nnc(SCCN3CCCCC3)nc21	i	.	.	-8.9*	.	79*	84*
C=CCn1c(SCC(=O)c2cccs2)nc2sc(C)c(C)c2c1=O	i	i	i	-9.4*	i	92*	38*
COc1cc(/C=C2/C(=N)N3N=C(C(C)C)SC3=NC2=O)ccc1OS(=O)(=O)c1ccccc1	i	i	i	i	i	.	.
COC(=O)c1cc2occc2n1Cc1nc(-c2cccc(Cl)c2)oc1C	i	i	i	-8.9*	i	94*	83*
Cn1c(=O)[nH]c(=O)c2c1nc1n2CC(O)CN1c1ccccc1 (stereo not given)	i	i	i	i	i	.	.
CCOC(=O)c1cnc2c(cnn2C)c1NCCCn1ccnc1	i	i	i	i	i	.	.
S=c1[nH]nc(-c2ccc(Cl)cc2)n1Cc1ccccc1	i	i	i	-8.9*	i	81*	36*
CCOC(=O)C1CCN(S(=O)(=O)c2ccc3c(c2)CC(C)N3C(=O)C2CCC2)CC1 (stereo not given)	i	i	i	-8.2*	i	57*	0
Cc1ccc(C2N(c3ccccc3)C(=S)N3CCCN23)cc1 (stereo not given)	i	i	i	-11*	i	94*	91*
CC1CCN(CC(=O)Nc2ccccc2Sc2ccccc2)CC1	i	i	i	-7.4*	i	.	.
CCCCCCCCOC(=O)C1=C(C)Nc2nnnn2C1c1cccs1 (stereo not given)	i	i	i	-11*	i	90*	75*
CCn1c(C)nc2cc(C(=O)NNC(=S)Nc3ccc(OC)cc3)ccc21	i	i	i	i	i	.	.
